Data taken from ChEMBL document CHEMBL2016470, “Quinolinyl- and phenantridinyl-acetamides as bradykinin B1 receptor antagonists” (Bioorg Med Chem Lett, 2012).
Activity calls are given as the source filed them. The calls are words filed in the database; no cut-off is given here.

Key:
B1 bradykinin receptor [1] = target: T1, B1 bradykinin receptor (Rattus norvegicus, UniProt P97583); experiment: Antagonist activity at rat bradykinin B1 receptor; type: functional
T1 sequence (P97583 whole entry): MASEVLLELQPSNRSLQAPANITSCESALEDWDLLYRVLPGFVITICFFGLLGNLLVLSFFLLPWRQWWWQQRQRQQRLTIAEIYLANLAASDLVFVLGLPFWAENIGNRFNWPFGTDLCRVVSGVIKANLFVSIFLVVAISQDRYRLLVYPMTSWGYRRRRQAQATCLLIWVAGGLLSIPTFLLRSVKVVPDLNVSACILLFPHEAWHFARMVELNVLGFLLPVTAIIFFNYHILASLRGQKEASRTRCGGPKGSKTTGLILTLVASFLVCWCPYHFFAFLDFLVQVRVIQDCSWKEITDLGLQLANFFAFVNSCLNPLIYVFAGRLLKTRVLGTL

Liver microsomes [2] = experiment: Intrinsic clearance in rat liver microsomes assessed per gram of liver at 2.5 uM after 20 mins; type: ADME, Microsome
B1 bradykinin receptor [3] = target: T2, B1 bradykinin receptor (Homo sapiens, UniProt P46663); experiment: Binding affinity to human bradykinin B1 receptor
T2 sequence (P46663 whole entry): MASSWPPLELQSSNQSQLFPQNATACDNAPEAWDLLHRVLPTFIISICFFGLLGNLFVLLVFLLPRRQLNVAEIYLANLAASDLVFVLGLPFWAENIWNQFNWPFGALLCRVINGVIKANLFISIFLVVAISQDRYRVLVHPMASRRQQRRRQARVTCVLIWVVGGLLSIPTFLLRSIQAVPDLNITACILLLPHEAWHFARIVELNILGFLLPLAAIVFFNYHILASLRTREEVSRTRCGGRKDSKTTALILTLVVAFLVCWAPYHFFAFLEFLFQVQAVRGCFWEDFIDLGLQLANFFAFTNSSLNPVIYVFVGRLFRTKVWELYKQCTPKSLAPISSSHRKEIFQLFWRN

Liver microsomes [4] = experiment: Intrinsic clearance in human liver microsomes assessed per gram of liver at 2.5 uM after 20 mins; type: ADME, Microsome
Rattus norvegicus [5] = experiment: Antiinflammatory activity in Wistar rat pain model assessed as inhibition of DABK-induced paw oedema at 0.3 mg/kg, po administered 120 mins before DABK challenge measured by plethysometric analysis; type: functional
Outline: (§1)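 Male Wistar rats, 120–150 g, LPS-pretreated; oral dosing in 5% (v/v) Tween 80 in saline before DABK injection. Paw volume by plethysmometer at 0, 10, 20, 30 min post-DABK; maximum edema volume taken. Percent inhibition from treated group means versus simultaneous vehicle means; ANOVA with Dunnett's test versus vehicle.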

Rattus norvegicus [6] = experiment: Antiinflammatory activity in po dosed Wistar rat pain model assessed as inhibition of DABK-induced paw oedema administered 120 mins before DABK challenge measured by plethysometric analysis; type: functional, organism-based; outline: as §1
[7] = target: T3, B2 bradykinin receptor (Homo sapiens) (UniProt P30411); experiment: Antagonist activity at human bradykinin B2 receptor at 1 uM; type: functional; set-up: scale not given: the % may be the effect or the level left
T3 sequence (whole entry): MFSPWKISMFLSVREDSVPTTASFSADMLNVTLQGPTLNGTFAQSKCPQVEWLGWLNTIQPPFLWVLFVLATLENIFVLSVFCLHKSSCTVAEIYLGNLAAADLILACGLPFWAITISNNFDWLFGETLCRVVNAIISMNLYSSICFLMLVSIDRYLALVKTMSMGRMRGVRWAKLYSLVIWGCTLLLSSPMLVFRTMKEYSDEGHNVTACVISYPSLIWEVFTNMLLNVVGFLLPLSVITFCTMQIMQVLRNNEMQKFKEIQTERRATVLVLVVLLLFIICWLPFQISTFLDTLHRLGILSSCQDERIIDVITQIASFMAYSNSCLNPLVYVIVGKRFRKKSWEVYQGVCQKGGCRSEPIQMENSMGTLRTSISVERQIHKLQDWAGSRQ

Rattus norvegicus [8] = experiment: Antihyperalgesic activity in po dosed Sprague-Dawley rat assessed as decrease in CFA-induced joint pain administered 3 days post CFA challenge; type: functional, organism-based
Outline: (§2)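 Knee monoarthritis induced by intra-articular CFA (0.1 ml); joint pain read as hind-limb weight-bearing deficit on an incapacitance tester (difference between un-injected and injected limbs as % of total hind-limb weight). Rats with post-CFA baseline 20–60% enrolled and randomized to equalize baselines; oral dosing on Day 3 post-CFA in 5% Tween 80 in saline; readings pre-dose and 0.5, 1, 2, 3, 4 h post-dose; change from baseline at maximum effect.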

Rattus norvegicus [9] = experiment: Antiinflammatory activity in Wistar rat pain model assessed as inhibition of DABK-induced paw oedema at 0.1 mg/kg, po administered 120 mins before DABK challenge measured by plethysometric analysis; type: functional; outline: as §1
Rattus norvegicus [10] = experiment: Antiinflammatory activity in Wistar rat pain model assessed as inhibition of DABK-induced paw oedema at 0.03 mg/kg, po administered 120 mins before DABK challenge measured by plethysometric analysis; type: functional; outline: as §1
Rattus norvegicus [11] = experiment: Antihyperalgesic activity in Sprague-Dawley rat assessed as decrease in CFA-induced joint pain at 1 to 3 mg/kg, po administered 3 days post CFA challenge; type: functional, organism-based; outline: as §2
Rattus norvegicus [12] = experiment: Antiinflammatory activity in Wistar rat pain model assessed as inhibition of DABK-induced paw oedema at 0.3 mg/kg, po administered 60 mins before DABK challenge; type: functional; outline: as §1
Rattus norvegicus [13] = experiment: Antiinflammatory activity in Wistar rat pain model assessed as inhibition of DABK-induced paw oedema at 3 mg/kg, po administered 60 mins before DABK challenge; type: functional; settings: read-out: INH; outline: as §1
Rattus norvegicus [14] = experiment: Antiinflammatory activity in Wistar rat pain model assessed as inhibition of DABK-induced paw oedema at 1 mg/kg, po administered 60 mins before DABK challenge; type: functional; outline: as §1
Rattus norvegicus [15] = experiment: Antiinflammatory activity in Wistar rat pain model assessed as inhibition of DABK-induced paw oedema at 3 mg/kg, po administered 30 mins before DABK challenge measured by plethysometric analysis; type: functional; outline: as §1
Rattus norvegicus [16] = experiment: Antiinflammatory activity in Wistar rat pain model assessed as inhibition of DABK-induced paw oedema at 10 mg/kg, po administered 30 mins before DABK challenge measured by plethysometric analysis; type: functional; outline: as §1
Rattus norvegicus [17] = experiment: Antiinflammatory activity in Wistar rat pain model assessed as inhibition of DABK-induced paw oedema at 1 mg/kg, po administered 30 mins before DABK challenge measured by plethysometric analysis; type: functional; outline: as §1

`O=C(CC1c2ccccc2-c2ccccc2N1S(=O)(=O)c1ccc(Cl)c(Cl)c1)NCCc1ccc(C2=NCCN2)cc1` (centres undefined) was tested, and the IC50 (B1 bradykinin receptor [1]) was 28 nM, the CLint (Liver microsomes [2]) was 2.5 mL/min/g and the Ki (B1 bradykinin receptor [3]) was 3.1 nM. The CLint (Liver microsomes [4]) was 9.8 mL/min/g.

`COc1cccc2c1-c1ccccc1N(S(=O)(=O)c1ccc(Cl)c(Cl)c1)C2CC(=O)N[C@H]1CC[C@H](CCN2CCCC2)CC1` (some centres undefined) was tested, and the inhibition in vivo at 0.3 mg/kg (Rattus norvegicus [5]) was 54%, the inhibition (Rattus norvegicus [6]) was “Dose-dependent effect” and the Activity [7] was 5.8%. For the same molecule, the Activity (Rattus norvegicus [8]) was “Dose-dependent effect”, the IC50 (B1 bradykinin receptor [1]) was 43 nM and the inhibition in vivo at 0.1 mg/kg (Rattus norvegicus [9]) was 27%. For the same molecule, the CLint (Liver microsomes [2]) was 1.8 mL/min/g, the Ki (B1 bradykinin receptor [3]) was 8.9 nM and the inhibition in vivo at 0.03 mg/kg (Rattus norvegicus [10]) was 19%. It also gave a CLint (Liver microsomes [4]) of 1.1 mL/min/g.

Molecule `O=C(CC1c2cc(F)ccc2-c2ccccc2N1S(=O)(=O)c1ccc(Cl)c(Cl)c1)NCCc1ccc(C2=NCCN2)cc1` (centres undefined) has an IC50 (B1 bradykinin receptor [1]) of 45 nM, a CLint (Liver microsomes [2]) of 1.6 mL/min/g and a Ki (B1 bradykinin receptor [3]) of 1.2 nM. The CLint (Liver microsomes [4]) was 5.5 mL/min/g.

`O=C(CC1CCc2ccccc2N1S(=O)(=O)c1ccc(Cl)c(Cl)c1)N[C@H]1CC[C@H](CCC2=NCCN2)CC1` (some centres undefined) gave a CLint (Liver microsomes [2]) of 0.6 mL/min/g, a Ki (B1 bradykinin receptor [3]) of 4.3 nM and a CLint (Liver microsomes [4]) of 9 mL/min/g.

`O=C(CC1c2ccccc2CCN1S(=O)(=O)c1ccc(Cl)c(Cl)c1)N[C@H]1CC[C@H](CCC2=NCCN2)CC1` (some centres undefined) showed a CLint (Liver microsomes [2]) of 1.1 mL/min/g, a Ki (B1 bradykinin receptor [3]) of 1 nM and a CLint (Liver microsomes [4]) of 12.5 mL/min/g.

`O=C(CC1c2ccccc2CCN1S(=O)(=O)c1ccc(Cl)c(Cl)c1)NCCc1ccc(C2=NCCN2)cc1` (centres undefined) gave a CLint (Liver microsomes [2]) of 1.9 mL/min/g, a Ki (B1 bradykinin receptor [3]) of 2.2 nM and a CLint (Liver microsomes [4]) of 4.2 mL/min/g.

`Cc1cc(C)c(S(=O)(=O)N2c3ccccc3-c3ccccc3C2CC(=O)NCCc2ccc(C3=NCCN3)cc2)cc1C` (centres undefined) gave an IC50 (B1 bradykinin receptor [1]) of 21 nM, a CLint (Liver microsomes [2]) of 2.7 mL/min/g and a Ki (B1 bradykinin receptor [3]) of 2.9 nM. It also gave a CLint (Liver microsomes [4]) of 16.4 mL/min/g.

In the case of `O=C(CC1CCc2ccccc2N1S(=O)(=O)c1ccc(Cl)c(Cl)c1)NCCN1CCN(c2ccncc2)CC1` (centres undefined), the CLint (Liver microsomes [2]) is reported as 7.4 mL/min/g, the Ki (B1 bradykinin receptor [3]) is reported as 166 nM and the CLint (Liver microsomes [4]) is reported as 16.8 mL/min/g.

For `O=C(CC1CCc2ccccc2N1S(=O)(=O)c1ccc(Cl)c(Cl)c1)Nc1ccc(N2CCC(N3CCCCC3)CC2)cc1` (centres undefined), the Ki (B1 bradykinin receptor [3]) was 628 nM.

For `O=C(O)Cc1ccccc1Nc1c(Cl)cccc1Cl` [DICLOFENAC], the Activity (Rattus norvegicus [11]) was “Active”, the inhibition in vivo at 0.3 mg/kg (Rattus norvegicus [12]) was 23% and the inhibition in vivo at 3 mg/kg (Rattus norvegicus [13]) was 35%. For the same molecule, the inhibition in vivo at 1 mg/kg (Rattus norvegicus [14]) was 24%.

`Cc1ccc(S(=O)(=O)N2c3ccccc3-c3ccccc3C2CC(=O)NCCc2ccc(C3=NCCN3)cc2)cc1` (centres undefined) gave an IC50 (B1 bradykinin receptor [1]) of 52 nM, a CLint (Liver microsomes [2]) of 1.5 mL/min/g and a Ki (B1 bradykinin receptor [3]) of 4.7 nM. It also gave a CLint (Liver microsomes [4]) of 12.9 mL/min/g.

With `O=C(CC1c2cc(F)cc(F)c2-c2ccccc2N1S(=O)(=O)c1ccc(Cl)c(Cl)c1)NCCc1ccc(C2=NCCN2)cc1` (centres undefined) the IC50 (B1 bradykinin receptor [1]) was 42 nM, the CLint (Liver microsomes [2]) was 3.9 mL/min/g and the Ki (B1 bradykinin receptor [3]) was 9.1 nM. The CLint (Liver microsomes [4]) was 8 mL/min/g.

For `COc1cccc2c1-c1ccccc1N(S(=O)(=O)c1ccc(Cl)c(Cl)c1)C2CC(=O)NCCc1ccc(C2=NCCN2)cc1` (centres undefined), the IC50 (B1 bradykinin receptor [1]) was 21 nM, the CLint (Liver microsomes [2]) was 2.6 mL/min/g and the Ki (B1 bradykinin receptor [3]) was 1.7 nM. The CLint (Liver microsomes [4]) was 1 mL/min/g.

Work on `COc1ccc(S(=O)(=O)N2c3ccccc3-c3ccccc3C2CC(=O)NCCc2ccc(C3=NCCN3)cc2)cc1` (centres undefined) yielded an IC50 (B1 bradykinin receptor [1]) of 81 nM, a CLint (Liver microsomes [2]) of 4.8 mL/min/g and a Ki (B1 bradykinin receptor [3]) of 15.5 nM. It also gave a CLint (Liver microsomes [4]) of 14.5 mL/min/g.

In the case of `O=C(CC1COc2ccccc2N1S(=O)(=O)c1ccc(Cl)c(Cl)c1)NCCc1ccc(C2=NCCN2)cc1` (centres undefined), the Ki (B1 bradykinin receptor [3]) is reported as 480 nM.

`O=C(CC1CCc2ccccc2N1S(=O)(=O)c1ccc(Cl)c(Cl)c1)NCCc1ccc(C2=NCCN2)cc1` (centres undefined) showed a CLint (Liver microsomes [2]) of 2.6 mL/min/g, a Ki (B1 bradykinin receptor [3]) of 6.3 nM and a CLint (Liver microsomes [4]) of 7.1 mL/min/g.

For `O=C(CC1c2ccccc2CCN1S(=O)(=O)c1ccc(Cl)c(Cl)c1)N1CCC(Cc2ccc(C3=NCCN3)cc2)CC1` (centres undefined), the CLint (Liver microsomes [2]) was 2.4 mL/min/g, the Ki (B1 bradykinin receptor [3]) was 3.8 nM and the CLint (Liver microsomes [4]) was 13.1 mL/min/g.

Work on `O=C(CC1Cc2ccccc2CN1S(=O)(=O)c1ccc(Cl)c(Cl)c1)NCCc1ccc(C2=NCCN2)cc1` (centres undefined) yielded a Ki (B1 bradykinin receptor [3]) of 481 nM.

`O=C(CC1C(=O)Nc2ccccc2N1S(=O)(=O)c1ccc(Cl)c(Cl)c1)Nc1ccccc1` (centres undefined) was tested, and the Ki (B1 bradykinin receptor [3]) was 1400 nM.

`COc1ccc2cc(S(=O)(=O)N[C@H](CC(=O)N[C@H](Cc3ccc(CN4[C@H](C)CCC[C@@H]4C)cc3)C(=O)N(C)C(C)C)c3ccc4c(c3)OCO4)ccc2c1` was tested, and the Activity (Rattus norvegicus [11]) was “Active”, the inhibition in vivo at 3 mg/kg (Rattus norvegicus [15]) was 16% and the inhibition in vivo at 10 mg/kg (Rattus norvegicus [16]) was 30%. It also gave an inhibition in vivo at 1 mg/kg (Rattus norvegicus [17]) of 6%.

`O=C(CC1c2ccccc2CCN1S(=O)(=O)c1ccc(Cl)c(Cl)c1)Nc1ccc(N2CCC(N3CCCCC3)CC2)cc1` (centres undefined) was tested, and the Ki (B1 bradykinin receptor [3]) was 138 nM.
